Data taken from PMC5829012 (Biochemistry, 2018).
Entries after “also recorded” stand apart in the source; their conditions may differ. Where two headings read alike, the source gives them in different places. Each block holds one compound with its values, some of them ahead of it.

Experiments:
[1] = target: T1, Aβ42-fibrinogen interaction (Homo sapiens, UniProt P05067); experiment: AlphaLISA of the Aβ42-fibrinogen interaction; assay type: binding; details: triplicate
Summary of the method: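 Test compound (0.1–100 μM) incubated 30 min at RT with 10 nM biotinylated Aβ42 and 1 nM fibrinogen in 25 mM Tris-HCl pH 7.4, 150 mM NaCl, 0.05% Tween-20, 0.1% BSA. Anti-fibrinogen antibody, 20 μg/ml streptavidin donor and protein A acceptor beads added for 90 min at RT. Triplicate runs; IC50 from sigmoidal dose-response fit with 95% CI.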

Aβ aggregation = details: cited from earlier work
[2] = target: T1, Aβ42-fibrinogen interaction; details: positive control; cited from earlier work
AD mouse models = details: cited from earlier work
Aβ42 = details: surface plasmon resonance; cited from earlier work
[3] = tested on: fibrin clot formation from fibrinogen with or without Aβ42 oligomers; experiment: In vitro clotting; assay type: biochemical, human; details: compound 20 μM; fibrinogen 1.5 μM; thrombin; 450 nm
Summary of the method: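 Purified human fibrinogen (1.5 μM) was preincubated with test compound (20 μM) or 0.4% DMSO vehicle, with or without Aβ42 oligomers (3 μM). Oligomers were made from HFIP-monomerized films: sonicated in DMSO, agitated overnight at 4°C, spun at 20,000 x g, and quantified by BCA. Clotting was started with thrombin (0.5 U/mL) and CaCl₂ (5 mM) in 20 mM HEPES pH 7.4, 137 mM NaCl at RT. A450 turbidity was followed over time, in triplicate.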

Aβ42 aggregation = Aβ42 aggregation (Homo sapiens, UniProt P05067); experiment: Aβ42 aggregation kinetics by ThT fluorescence; assay type: biochemical; details: Aβ42 12.5 μM; compound 48 μM; 37°C, 26 hrs
Summary of the method: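 HFIP-monomerized Aβ42 was dissolved in DMSO by sonication, diluted in 20 mM HEPES pH 7.4/140 mM NaCl, spun 10 min at 4°C and kept on ice for ≤30 min. Wells were DMSO-matched; buffer ± compound served as controls. ThT was 33 μM final; plates shaken at 25 rpm, 37°C. Fluorescence (ex 440/em 480 nm) was read hourly. Triplicate.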

[4] = tested on: Aβ42-induced activation of the FXII-mediated contact system; experiment: Kallikrein activity assay; assay type: biochemical, human; details: DXS 0.1 μg/ml
Summary of the method: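 Aβ42 oligomers (overnight 4°C in HEPES buffer, 1 μM final) ± test compound (40 μM) shaken 30 min at RT in 20 mM HEPES pH 7.4/140 mM NaCl. Human FXII and plasma prekallikrein added (10 nM each), then S-2302 (0.67 mM final). A405 read at RT; rate over 30 min as mU/min. DXS 0.1 µg/ml ± test compound as positive control; triplicate.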

[5] = read-out: AlphaLISA (IC50), known Aβ aggregation inhibitors (Table 1), 10 nM biotinylated Aβ42, 1 nM fibrinogen

T1 sequence (P05067 672-713 limits assumed): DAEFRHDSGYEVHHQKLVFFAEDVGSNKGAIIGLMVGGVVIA
Chain of Aβ42 aggregation (P05067 672-713 limits assumed): as above

Compound: CN(C)CCN(Cc1ccccc1)C(=O)c1cc(-c2ccc(F)cc2)n2nc(C(C)(C)C)cc2n1 [RU-505]
inhibition of the Aβ42-fibrinogen interaction [2]: known inhibitor of the Aβ42-fibrinogen interaction
cognitive impairment (AD mouse models): lessened the severity
cortical inflammation (AD mouse models): reduced
vascular Aβ deposition (AD mouse models): reduced

Compound: Dextran sulfate
kallikrein activity (positive control) [4]: high kallikrein activity

Compound: Tanshinone
IC50 [1, 5]: > 100 µM
inhibition of Aβ aggregation and its toxicity (Aβ aggregation): strongly inhibit

Now from value to compound, other results behind:

IC50 [1, 5]: 43.2 µM
Compound: O=C1NC(=O)c2cc(Nc3ccccc3)c(Nc3ccccc3)cc21 [4,5-Dianilino Pthalimide (DAPH), 4,5-Dianilino Pthalimide]

IC50 [1, 5]: > 100 µM
Compound: Oc1cccc(Nc2ccc(Nc3cccc(O)c3)nn2)c1 [RS-0406]
inhibition of Aβ aggregation and its toxicity (Aβ aggregation): strongly inhibit

IC50 ([1]; RHS analogs of SEN1269 (Table 2), AlphaLISA): 17.8 µM
IC50 [1, 5]: 17.8 µM
Aβ42 aggregation (ThT fluorescence) (Aβ42 aggregation): effectively inhibited Aβ42 aggregation
Compound: CN(C)c1cccc(Oc2cnc(Nc3cccc(O)c3)nc2)c1 [SEN1269]
binding to Aβ42 (Aβ42): binds to Aβ42; also recorded: shown to bind Aβ42
inhibition of Aβ aggregation / β-pleated sheet assembly and toxicity (Aβ aggregation): potent Aβ aggregation inhibitor; also recorded: block
turbidity of the normal fibrin clot formed in the absence of Aβ42 [3]: further decreased the turbidity
